# KCNQ1 pot = human KCNQ1 channel potentiation or activation; P51787; B-score at 10 µM; AID 2648; actives 0.35% (n = 310,000); CHO-K1 KCNQ1, thallium flux FluxOR fluorescence; stronger effect = higher value;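 active = fluorescence ratio B-score, a plate-corrected score, at least three library SD, with initial intensity B-score within 5 SD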
#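 assay system = KCNQ1-transfected CHO-K1 cells | medium = assay buffer with matched DMSO | probe or stimulus = depolarizing K+/Tl+ stimulus, K2SO4 and Tl2SO4 each 12.5 mM in 5x stock | dosing = single dose | incubation = dye 90 min, compound 20 min, room temperature | detection = kinetic FluxOR fluorescence, 10 s baseline plus 110 s post-stimulus | evaluation = ratio B score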
# KCNK3 inh = human KCNK3 channel inhibition, primary screen | O14649 | CHO-KCNK3 thallium flux, FluxOR fluorescence; stronger effect = lower value | B-score at 10 µM | actives 0.84% (n = 340,000) | AID 602410;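 active = B-score under library mean minus 4 SD, starting fluorescence ratio at most library mean plus 5 SD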;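 note: more negative B-score means stronger inhibition of thallium flux through KCNK3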
# KCNK9 block = blocks the human KCNK9 two-pore domain potassium channel; AID 488922; HEK293 KCNK9, FluxOR thallium flux fluorescence; stronger effect = lower value; actives 1.2% (n = 310,000); B-score at 10 µM;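 active = ratio B-score over 3 SD below the library mean, with starting fluorescence within 5 SD of its mean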;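 note: negative B-score means less thallium flux so channel inhibition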
# KCNQ1 inh = blocks the human KCNQ1 potassium channel | B-score at 10 µM | CHO-K1 KCNQ1, FluxOR thallium flux fluorescence; stronger effect = higher value | AID 2642 | actives 1.3% (n = 310,000);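 active = compounds whose thallium flux B-score, printed positive for inhibition, exceeds three library SD while starting fluorescence stays within three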;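 note: channel opened by potassium depolarization with thallium stimulus after 20 min compound exposure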
# hERG protect = hERG (human) protection from proarrhythmic block; Q12809; CHO-hERG, FluxOR thallium flux, dofetilide IC70 present; activation (rescue from dofetilide block), less the hit threshold, % at 10 µM; actives 0.51% (n = 310,000);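 active = activation above the mean of controls blocked by dofetilide plus 5 SD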;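 note: thallium influx through hERG after potassium depolarization seen as dye fluorescence rise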
# Target sequence (Q12809 whole entry, looked up): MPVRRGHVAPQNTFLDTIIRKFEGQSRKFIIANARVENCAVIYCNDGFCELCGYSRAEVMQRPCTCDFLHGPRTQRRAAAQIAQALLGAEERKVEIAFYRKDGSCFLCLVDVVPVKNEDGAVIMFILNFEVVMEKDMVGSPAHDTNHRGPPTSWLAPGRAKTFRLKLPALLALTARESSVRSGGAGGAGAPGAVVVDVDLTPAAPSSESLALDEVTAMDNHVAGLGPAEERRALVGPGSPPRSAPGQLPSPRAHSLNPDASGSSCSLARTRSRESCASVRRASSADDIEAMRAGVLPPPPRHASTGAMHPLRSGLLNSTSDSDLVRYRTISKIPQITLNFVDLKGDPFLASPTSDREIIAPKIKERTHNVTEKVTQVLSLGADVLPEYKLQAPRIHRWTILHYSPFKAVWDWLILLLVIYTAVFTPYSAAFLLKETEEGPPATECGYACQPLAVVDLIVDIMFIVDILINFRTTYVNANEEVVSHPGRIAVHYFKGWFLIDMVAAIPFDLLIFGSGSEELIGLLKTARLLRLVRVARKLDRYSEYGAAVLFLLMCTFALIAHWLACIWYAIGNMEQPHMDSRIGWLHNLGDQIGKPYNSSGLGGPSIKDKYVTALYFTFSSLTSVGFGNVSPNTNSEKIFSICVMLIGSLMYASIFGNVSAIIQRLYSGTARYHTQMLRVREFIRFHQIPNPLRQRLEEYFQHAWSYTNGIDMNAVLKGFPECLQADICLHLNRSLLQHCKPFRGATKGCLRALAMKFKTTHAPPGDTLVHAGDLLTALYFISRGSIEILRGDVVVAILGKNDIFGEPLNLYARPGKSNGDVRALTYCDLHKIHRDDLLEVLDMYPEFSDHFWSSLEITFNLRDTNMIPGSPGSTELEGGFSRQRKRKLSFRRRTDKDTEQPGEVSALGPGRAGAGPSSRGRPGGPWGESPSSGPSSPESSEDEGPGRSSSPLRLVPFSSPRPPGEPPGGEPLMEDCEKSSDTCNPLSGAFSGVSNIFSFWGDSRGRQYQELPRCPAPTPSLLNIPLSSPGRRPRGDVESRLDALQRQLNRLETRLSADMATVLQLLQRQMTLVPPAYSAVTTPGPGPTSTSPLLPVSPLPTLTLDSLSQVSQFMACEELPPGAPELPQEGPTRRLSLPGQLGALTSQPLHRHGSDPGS
# KCNK9 block conf = human KCNK9 inhibitor confirmation. shares compounds with KCNK9 block. HEK293 KCNK9 cells, FluxOR thallium flux fluorescence. inhibition, % at 10 µM. actives 43% (n = 4,900). AID 492992;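 active = thallium signal inhibited by more than 5 SD of the compound-free buffer control wells, on both duplicate plates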;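 note: 0% = assay buffer control wells without compound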
# Kir21 sel = mouse Kir2.1 off-target activity of KCNK9 modulators. shares compounds with KCNK9 block. inhibition, % at 10 µM. actives 4% (n = 4,900). AID 492993. Kir2.1 cells, FluxOR thallium flux fluorescence;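 active = thallium signal drop more than 5 SD beyond the mean of the no-compound control wells, seen in both duplicate plates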;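 note: signal is fluorescence rise after thallium addition divided by baseline fluorescence; plate controls were assay buffer only for no effect and full block by chlorpromazine control for full effect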
# HEK293 Tl ctr = second check of KCNK9 modulator effects in non-induced HEK293 cells. shares compounds with KCNK9 block. actives 40% (n = 4,900). FluxOR thallium flux. inhibition, % at 10 µM. AID 492997;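 active = thallium signal drop beyond 5 SD of the untreated control mean, on both duplicate plates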;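 note: plate controls were buffer only IC0 wells for no effect and SID17386958 at its maximal inhibitory level for full effect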
# Starred values were filed as active, the others as inactive; i = inactive; x = not tested or not shown. Rows were chosen to be rich in hits. Some 3.1% of all compounds tested hit in one or more screens of this group.
SMILES,KCNQ1 pot,KCNK3 inh,KCNK9 block,KCNQ1 inh,hERG protect,KCNK9 block conf,Kir21 sel,HEK293 Tl ctr
Cc1nn(-c2ccccc2)c(N)c1Sc1cccc([N+](=O)[O-])c1,i,i,-13*,i,-9,66%*,i,29%*
COc1ccc(-n2ncc3c2CC(C)(C)CC3NC(=O)c2cn[nH]c2)cc1 (centres undefined),i,i,i,i,-5,x,x,x
C[C@H](NC(=O)C1CC(=O)N(c2ccc3c(c2)OCO3)C1)C(=O)NC1CCCCC1 (some centres undefined),i,i,i,i,-3,x,x,x
Nc1nc(Nc2ccccc2)nc(NCc2ccccc2)c1[N+](=O)[O-],i,i,i,i,-4,x,x,x
Nc1ncnc2c(C3OC(CO)C(O)C3O)c[nH]c12 (centres undefined),x,i,x,x,x,x,x,x
Cc1cccc(N2CCN(C(=O)c3ccc4nc(-c5ccco5)c(-c5ccco5)nc4c3)CC2C)c1 (centres undefined),i,i,-8.8*,i,-20,45%*,i,i
O=C1[C@@H]2[C@@H]3C[C@@H]([C@H]4ON=C(c5ccc(Cl)cc5)[C@@H]34)[C@@H]2C(=O)N1C1CCCCC1,i,i,i,i,-6,i,i,i
COC(=O)CN1C(c2ccc(Cl)cc2)=Nc2ccc(Cl)cc2C1c1ccccc1 (centres undefined),i,i,-10*,i,-12,32%*,i,42%*
CC(=O)N1CCCC(C(=O)c2ccc3c4c(cccc24)CC3)C1 (centres undefined),i,i,i,i,-10,i,i,i
O=C(c1c[nH]c2ccccc12)N1CCOCC1,i,i,i,i,2,x,x,x
CSCCC(NS(=O)(=O)c1ccc(Cl)cc1)C(=O)OCc1c(Cl)cccc1Cl (centres undefined),i,i,-9.2*,i,-14,36%*,i,36%*
COc1cccc(OC)c1OCCCN1CCC(Cc2ccccc2)CC1,i,i,i,i,-10,i,i,i
CC(C)N(Cc1ccccc1)C(=O)C1CCCN(c2ncnc3c2nc2n3CCCCC2)C1 (centres undefined),i,i,i,i,-19,x,x,x
COc1ccc(OC)c(C(c2nnnn2C2CCCC2)N2CCN(c3ccccc3)CC2)c1 (centres undefined),i,i,-8.6*,i,-8,58%*,i,43%*
CCCCCCCCCC[N+](C)(C)CC/C=C1/c2ccccc2Sc2ccc(Cl)cc21,i,i,-13*,i,-14,58%*,50%*,i
CC(C)(C)NC(=O)NC(=O)CSc1ccc(S(=O)(=O)N2CCCCC2)cn1,x,i,x,x,x,x,x,x
CCCCNC(=O)c1onc(CSc2ccc(F)cc2)c1C(=O)NCCCC,i,i,i,i,-11,i,i,i
CC1(C)Oc2ccc3ccc(=O)oc3c2/C(=C/NC2CCCCC2)C1=O,i,i,-11*,8*,-8,35%*,i,34%*
Cc1cccc(NC(=O)CSCC(=O)Nc2ccccc2C(=O)NC2CC2)c1,i,i,i,i,-14,x,x,x
C=CCn1cnc2scc(-c3ccc(C)c(C)c3)c2c1=O,i,i,i,i,-4,i,i,i
O=C(CN1CCCc2ccccc21)NCCc1ccc(Cl)cc1,i,i,i,i,-12,x,x,x
COC(=O)CNC(c1ccccc1)c1cc(Br)ccc1NC(=O)OCc1ccccc1 (centres undefined),i,i,-18*,i,-5,74%*,i,64%*
COCCNC(=O)c1onc(CSc2cc(C)ccc2C)c1C(=O)O,i,i,i,i,-7,x,x,x
Cc1nn(CC2CC2)c(=O)n1-c1ccc(Oc2ccccc2)cc1,i,i,i,i,-3,i,i,i
CCOc1ccccc1NC(=O)c1nc(-c2ccccc2)oc1C,i,i,-12*,i,-4,i,i,25%*
SMILES,KCNQ1 pot,KCNK3 inh,KCNK9 block,KCNQ1 inh,hERG protect,KCNK9 block conf,Kir21 sel,HEK293 Tl ctr
COC(=O)c1ccc(N2CCOCC2)c(NC(=O)Nc2cccc(OC)c2)c1,i,i,i,i,-8,x,x,x
c1ccc(OCc2noc(CN3CCC(C4CCCCC4)C3)n2)cc1 (centres undefined),i,i,i,i,-7,i,i,i
O=[N+]([O-])c1cc(S(=O)(=O)C(F)(F)F)ccc1N1CCN(c2ccccc2)CC1,i,i,-8.3*,i,-2,i,i,35%*
COc1ccccc1N1CCN(c2nc(C)nc3c2oc2ccccc23)CC1,i,-9*,-14*,i,-27,i,i,32%*
Brc1cc2c(cc1C1Nc3ccccc3C3C=CCC31)OCO2 (centres undefined),i,i,-8.3*,i,-12,56%*,i,42%*
CCOC(=O)c1sc(NC(=O)CSc2nnnn2-c2ccccc2)nc1C,i,i,i,i,-9,x,x,x
Cc1cc2ccccn2c1C(=O)c1ccccc1Br,i,i,-8.3*,i,-8,i,i,i
Cn1c2ccccc2c(=O)c2cc(C#Cc3ccc(N)cc3)ccc21,i,i,-8.5*,i,-21,38%*,i,26%*
CCCCC(=NCCc1c(C)[nH]c2ccc(OC)cc12)C1=C(O)CC(c2ccccc2)CC1=O (centres undefined),i,i,i,i,-14,i,i,i
CCC(NC(=O)c1cc(COc2ccc(Cl)cc2OC)on1)c1ccncc1 (centres undefined),i,i,i,i,-3,x,x,x
Cc1cc(C)cc(NC(=O)C2CCCN2/C=C/C(=O)C(F)(F)F)c1 (centres undefined),i,i,i,i,-5,x,x,x
O=C(COC(=O)c1c2c(nc3ccccc13)CCN(Cc1ccccc1)C2)Nc1c(F)cccc1F,i,i,-8.3*,i,-7,i,i,i
Cc1ccc(C)c(NS(=O)(=O)c2cc(C(=O)N3CCc4ccccc4C3)ccc2Cl)c1,i,i,-17*,i,4,57%*,i,36%*
O=C(NCc1ccccc1)c1ccc(C(=O)N(C2CCCCC2)C2CCCCC2)cc1,i,i,-8.9*,i,-3,i,i,32%*
O=C(COC(=O)c1cccnc1Cl)Nc1ccccc1OC(F)F,i,i,i,i,-2,x,x,x
Cc1ncc(CN2CCN(C(C)C)C(CCO)C2)s1 (centres undefined),i,i,i,i,-6,x,x,x

# Source: PubChem BioAssay
